The species named for assay [1] is Homo sapiens. As to the kind of experiment: Inhibition of P-gp-mediated Rhodamine-123 efflux in human p53 -/- H1299 cells assessed as Rhodamine-123 accumulation measured after 40 mins by spectrofluorimetry.
For the next assay, the system named is HCT-116. As to the kind of experiment: Growth inhibition of human p53 -/- NCI-HCT-116 cells upto 10 uM incubated for 48 hrs. To be noted: dose microM <=10, time 48.0 hrs. The class given is functional, cell-based. In outline:
(§1)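 Cells plated in DMEM and grown 48 h in 96-well optical-bottom plates before treatment. Compounds were added as 200X dilutions of DMSO stocks and tested up to 10 μM. After 48 h, wells were washed with PBS and monolayer confluence was scored by brightfield imaging. Untreated cells served as controls. Triplicate; mean ± SEM.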

The species entered for assay [2] is Homo sapiens. Nature of the assay: Inhibition of P-gp-mediated Rhodamine-123 efflux in human p53 -/- HCT-116 assessed as Rhodamine-123 accumulation measured after 40 mins by spectrofluorimetry. The essentials:
(§2)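 Cells in DMEM, 96-well plates, grown to 30% confluency, then co-treated with compounds and Rhodamine 123 (1 μM in solution). Even cell distribution checked by imaging. After 40 min, cells were washed and Rhodamine 123 fluorescence read on a plate reader (ex 488 nm, em 515-575 nm). Signal with 0.5 μM tariquidar in each line set to 100%. Triplicate; mean ± SEM.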

For a further assay, the system named is NCI-H1299. Nature of the assay: Growth inhibition of human p53 -/- H1299 cells upto 10 uM incubated for 48 hrs. To be noted: dose microM <=10, time 48.0 hrs.
The species entered for assay [3] is Homo sapiens. As to the kind of experiment: Inhibition of P-gp-mediated Rhodamine-123 efflux in human MCF7 cells assessed as Rhodamine-123 accumulation measured after 40 mins by spectrofluorimetry. The class given is cell-based. In outline:
as §2

Another assay relates to MCF7. Nature of the assay: Growth inhibition of human MCF7 upto 10 uM incubated for 48 hrs. The class given is functional, cell-based. To be noted: dose microM <=10, time 48.0 hrs. The essentials: as §1

Active and inactive are the calls of the source. The rule behind the calls is not given here.

Here are results for five compounds from ChEMBL document CHEMBL4665721, “Mdm2 inhibitors as a platform for the design of P-glycoprotein inhibitors” (Bioorg Med Chem Lett, 2020).

In the case of `COc1ccc(C2=N[C@@H](c3ccc(Cl)cc3)[C@@H](c3ccc(Cl)cc3)N2C(=O)N2CCNC(=O)C2)c(OC(C)C)c1`, the inhibition entry in the assay listed under Homo sapiens [1] was “Active”.
Turning to `CC(C)[C@@H](CS(=O)(=O)C(C)C)N1C(=O)[C@@](C)(CC(=O)O)C[C@H](c2cccc(Cl)c2)[C@H]1c1ccc(Cl)cc1`, the inhibition result in the assay on HCT-116, in the assay on NCI-H1299 and in the assay listed under Homo sapiens [1] was “Active” each time. Further, the inhibition entry in the assay listed under Homo sapiens [2] and in the assay filed under Homo sapiens [3] was “inactive” throughout.
Regarding `N[C@H](C(=O)OCCCOC1(c2ccc(Cl)cc2)c2ccccc2C(=O)N1Cc1ccc(Cl)cc1)c1ccccc1` (stereo not given in full), the inhibition entry in the assay listed under Homo sapiens [2], in the assay listed under Homo sapiens [3] and in the assay listed under Homo sapiens [1] was “Active” throughout.
In the case of `O=C(NCc1ccc(F)cc1)c1ccc(/C=C2\C(=O)N(CN3CCN(Cc4cccc(Cl)c4)CC3)c3ccc(Cl)cc32)cc1`, the inhibition result in the assay filed under Homo sapiens [2], in the assay filed under Homo sapiens [3] and in the assay filed under Homo sapiens [1] was “Active” in each case.
For `COc1cc2c(cc1OC)CN(CCc1ccc(NC(=O)c3cc(OC)c(OC)cc3NC(=O)c3cnc4ccccc4c3)cc1)CC2`, the inhibition result in the assay on HCT-116, in the assay on NCI-H1299 and with MCF7 was “inactive” in each case.
